From publication PMC9979266 (Acta Pharmaceutica Sinica. B, 2022)

What was measured:
[1] = tested on: TGF-β1-induced A549 cells; test: Marker expression; format: cell-based, human; settings: n = 3; for miR-23b-5p expression after inhibitor treatment: 10 μmol/L pretreatment, qPCR
Method in brief: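 A549 in RPMI 1640 + 10% FBS, plated 24 h, serum-starved overnight. Three pathway inhibitors at 10 μmol/L added 30 min before TGF-β1 (5 ng/mL) plus test peptide. Harvest: RNA/protein at 48 h, phosphoproteins at 1 h. Western: 30 μg protein, 10% SDS-PAGE, ECL, GAPDH-normalised. qPCR: 2−ΔΔCt with GAPDH (mRNA) or U6 (miRNA) reference. At least three independent replicates, mean ± SD.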

NIH3T3 cells = test: MTT cell cytotoxicity assay, NIH3T3; format: cell-based, murine; settings: 10–160 μmol/L, 24 h, n = 3

| Compound | miR-23b-5p expression after inhibitor treatment [1] | AQP5 expression after inhibitor pretreatment ([1]; 10 μmol/L, 30 min pretreatment, Western blot) | Cytotoxicity against NIH3T3 cells (NIH3T3 cells) |
| --- | --- | --- | --- |
| COc1cccc(-c2cc(=O)c3ccccc3o2)c1N [PD98059] | reduced | elevated |  |
| C[S+]([O-])c1ccc(-c2nc(-c3ccncc3)c(-c3ccc(F)cc3)[nH]2)cc1 (stereo not drawn) [SB203580] | reduced |  |  |
| DHAAPQIR-NH2 [DR3d4dA] |  |  | no toxicity |
| DHANPQIR-NH2 [DR3dA] |  |  | no toxicity |
| DHNAPQIR-NH2 [DR4dA] |  |  | no toxicity |
